This is a sample that favours compounds with a hit; in the whole collection about 1.1% have one here.
SKN-1 inh – blocks SKN-1 activity in C. elegans; C. elegans VP596 Pgst-4::GFP/RFP ratio, acrylamide-induced, 24 h; inhibition, % at 21.8 µM; actives 0.49% (n = 360,000); AID 624304;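 active = interference check ratio from 0.5 to 1.5 plus GFP to RFP signal ratio inhibition reaching or exceeding a fixed threshold, cut at about 30% in these data, passing the limit was not always enough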
MT1-MMP act inh – inhibitors of human MT1-MMP activation. P50281. HT1080 RFP-PRO-GFP cells, GFP/RFP ratio fluorescence, overnight; percent of plate control window, DMSO zero. GFP/RFP ratio change, % at 20 µM. actives 0.061% (n = 360,000). AID 651647;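 active = GFP/RFP ratio change of at least 30% with cell ATP level not reduced by more than half and red fluorescence within 50% of control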
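Test system: HT1080 RFP-PRO-GFP cells; Benchmarks: DMSO and RFP-L50D-GFP cell wells; Timing: cells overnight before dosing, compound overnight, 37 °C, 5% CO2; Compound: one 20 µM compound dose with 1% DMSO; Read-out: GFP/RFP fluorescence ratio.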
A1 inh – inhibitors of the anti-apoptotic protein A1, read as caspase activation. caspase activation, % (test concentration not listed). actives 0.066% (n = 330,000). MEF A1-2A-BIM cells, Caspase-Glo 3/7 luminescence, 3 h; percent of clofoctol response, vehicle zero;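 active = over half of replicate activation scores above 10%, or exactly half above 10 with the replicate mean above 10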
GC-B act – GC-B (human) receptor activation | P20594 | HEK293-GC-B cells, CNP EC30, cGMP TR-FRET; 0% at EC30 CNP, 100% saturating CNP | activation, % at 10 µM | actives 0.11% (n = 370,000);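 active = activation at 10 µM reaching about 35% in either raw or pattern-adjusted values, limit read from the data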
Tb MetRS inh – Trypanosoma brucei MetRS inhibition | purified T. brucei MetRS, ATP depletion, Kinase-Glo luminescence | inhibition, % at 11.9 µM | actives 0.4% (n = 360,000);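 active = inhibition above a per-plate cutoff of the control wells' mean inhibition plus 3 SD, cut at about 5.5% in these data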;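 also: 0% = DMSO wells median and 100% = median of wells with control inhibitor compound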
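Dosing: 11.9 µM single point; system: parasite MetRS enzyme; technique: luminescence of leftover ATP; times: 15 min enzyme-compound preincubation, 2 h reaction, 10 min detection, 25 °C; replicates: each compound tested once; read-out basis: percent inhibition relative to median high and low control wells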
NPR1 activator – GC-A (human) enzyme activation; activation, % at 10 µM; HEK293 GC-A cells, cGMP TR-FRET, EC30 ANP; 0% at EC30 ANP, 100% saturating ANP; AID 1671463; actives 0.14% (n = 370,000); P16066; in the data active = activation above about 40%
Target sequence (P16066 whole entry, looked up): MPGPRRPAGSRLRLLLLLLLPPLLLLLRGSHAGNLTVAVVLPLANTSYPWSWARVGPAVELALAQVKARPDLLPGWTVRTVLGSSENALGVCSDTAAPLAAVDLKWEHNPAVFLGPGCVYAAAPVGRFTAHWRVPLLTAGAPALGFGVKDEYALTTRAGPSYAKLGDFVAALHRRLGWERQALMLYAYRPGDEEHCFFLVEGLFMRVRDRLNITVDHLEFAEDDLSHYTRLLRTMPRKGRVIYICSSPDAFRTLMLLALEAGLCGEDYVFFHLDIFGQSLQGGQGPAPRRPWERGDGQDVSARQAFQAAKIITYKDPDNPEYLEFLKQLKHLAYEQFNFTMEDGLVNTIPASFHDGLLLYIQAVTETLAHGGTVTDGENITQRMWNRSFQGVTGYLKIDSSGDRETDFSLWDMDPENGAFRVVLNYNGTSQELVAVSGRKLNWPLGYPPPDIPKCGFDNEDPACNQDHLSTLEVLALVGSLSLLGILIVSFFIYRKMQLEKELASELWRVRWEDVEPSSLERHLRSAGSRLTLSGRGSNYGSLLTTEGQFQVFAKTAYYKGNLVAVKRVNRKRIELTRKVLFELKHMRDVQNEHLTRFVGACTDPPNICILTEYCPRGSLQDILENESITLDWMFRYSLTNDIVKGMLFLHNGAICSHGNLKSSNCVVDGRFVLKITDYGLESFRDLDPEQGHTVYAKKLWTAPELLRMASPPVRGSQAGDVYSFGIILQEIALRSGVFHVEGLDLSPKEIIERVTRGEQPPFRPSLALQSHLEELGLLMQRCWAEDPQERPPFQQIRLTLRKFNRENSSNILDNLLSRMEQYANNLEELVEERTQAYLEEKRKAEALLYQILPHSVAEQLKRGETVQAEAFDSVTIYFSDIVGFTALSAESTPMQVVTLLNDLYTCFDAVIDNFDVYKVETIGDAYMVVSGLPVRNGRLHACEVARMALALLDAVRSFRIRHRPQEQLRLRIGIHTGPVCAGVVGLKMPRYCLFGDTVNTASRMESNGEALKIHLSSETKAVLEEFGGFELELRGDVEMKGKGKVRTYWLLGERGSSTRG
The depositor's hits bear a star; / = no result shown.

SMILES | SKN-1 inh | MT1-MMP act inh | A1 inh | GC-B act | Tb MetRS inh | NPR1 activator
O=C1/C(=C/c2cccs2)CCC/C1=C\c1cccs1 | 38.5* | -9.8 | -2.7 | -1.0 | -0.3 | -5.4
COc1ccc(-n2sc3c(c2=S)-c2cc(OC)ccc2NC3(C)C)cc1 | 40.5* | 1.8 | -0.9 | -9.5 | -0.3 | -0.8
O=C(CSc1nnc(-c2cccnc2)n1-c1ccccc1)Nc1cccc2ccccc12 | / | / | / | -6.8 | / | -6.9
Cc1c[nH]c2cccc(-c3ccc(OCc4ccccc4)cc3)c12 | / | / | / | -1.3 | / | -0.1
CC1=NNC(=O)/C1=C\c1cn(-c2ccccc2)nc1-c1cccs1 | 8.9 | -15.6 | 15.6* | -10.2 | -0.7 | -8.8
CCN1CCCCC(NC(=O)c2ccccc2)C1=O (stereo not drawn) | / | / | / | 6.5 | / | 2.6
COc1ccc(C(C(=O)N(C)C2CCCC2)N(Cc2ccc(F)cc2)C(=O)c2sccc2Cl)cc1OC (stereo not drawn) | / | / | / | -14.3 | / | -25.0
CCOc1ccc(-n2c(SCC(=O)Nc3ccccc3-c3ccccc3)nnc2-c2cccs2)cc1 | / | / | / | 1.0 | / | -5.0
COc1cc(/C=C/c2cccc[n+]2C)ccc1OCC(=O)Nc1ccccc1C | 13.1 | -3.3 | 0.2 | -0.8 | -0.5 | -2.7
FC(F)(F)c1cc(-c2cccs2)nc(-n2cc(Br)cn2)n1 | 45.2* | 0.1 | -0.5 | -8.1 | -0.1 | 1.0
c1ccc2c(c1)OCCc1c-2[nH]c2ccccc12 | 51.9* | -2.0 | 0.8 | 4.5 | -1.0 | 5.2
COc1ccc(Cl)cc1NS(=O)(=O)c1c(C)[nH]c(C)c1C(=O)N1CCCCC1 | -3.9 | 2.0 | -1.8 | -14.0 | 0.6 | -35.0
CCN(CC(=O)Nc1ccccc1C(F)(F)F)C(=O)C1CC(=O)N(Cc2ccccc2)C1 (stereo not drawn) | 35.1* | -1.5 | -0.6 | 1.5 | -0.3 | 1.8
O=C(CNC(=O)c1cccc(Br)c1)N/N=C/c1cn[nH]c1-c1ccccc1 | 8.7 | -2.6 | 0.0 | -7.7 | 0.2 | -5.3
Cc1ccc(CNC(=O)O[C@H]2CC[C@@]34CCCN3C(=O)CCC[C@H]4[C@H]2C)cc1 | / | / | / | -2.6 | / | -0.9
c1ccc(Cn2nnc3c(Nc4ccc5c(c4)OCO5)nc(C4CC4)nc32)cc1 | 3.9 | -1.4 | 1.0 | 41.2* | -0.5 | 34.0
COc1cc(-n2c(C)nc3cc(C(=O)N4CCCC4)ccc32)cc(OC)c1OC | / | / | / | 2.9 | / | 7.5
Cn1c(=O)c2c(nc(N/N=C3\CCCc4ccccc43)n2Cc2ccc(F)cc2)n(C)c1=O | 7.9 | -4.4 | -0.1 | 49.6* | 0.6 | 33.9
CC(C)CCNC(=O)NC(=O)COc1ccccc1C#N | 37.8* | 10.5 | 0.5 | -1.5 | -0.8 | -3.2
O=C(NCCCN1CCN(c2ccc(F)cc2)CC1)NCc1ccccc1 | / | / | / | -5.3 | / | -0.3
CO/N=C/c1ccc(N2CCN(C(=O)c3ccc(C)cc3)CC2)c([N+](=O)[O-])c1 | -7.1 | 6.5 | -0.1 | 4.3 | 16.5* | -7.0
COc1ccccc1COC(=O)c1cccc(S(=O)(=O)N(C)Cc2ccccc2)c1 | / | / | / | 1.6 | / | 2.8
COc1ccc(C(C[N+](=O)[O-])c2c(C)[nH]n(-c3ccccc3)c2=O)cc1 (stereo not drawn) | -0.9 | 2.5 | -1.0 | -0.4 | -0.5 | 11.4
CCC(NC(=O)c1ccc2c(c1)c(C)c(C)n2Cc1ccc(-c2ccccc2C#N)cc1)c1ccccc1 (stereo not drawn) | / | / | / | 2.1 | / | -0.3
CCOC(=O)[C@]12CCCC=C1N(CCCOC)C(=O)[C@@H]2CC(=O)NCc1cccc(C(F)(F)F)c1 | / | / | / | 4.8 | / | 5.2
SMILES | SKN-1 inh | MT1-MMP act inh | A1 inh | GC-B act | Tb MetRS inh | NPR1 activator
CC1CN(c2nc3ccccc3nc2SCC(=O)N2CCN(S(=O)(=O)c3ccccc3)CC2)CC(C)O1 (stereo not drawn) | / | / | / | 7.0 | / | 1.9
O=C(CSCC(=O)N1CCN(c2ccccc2)CC1)Nc1nc(-c2ccc(Cl)s2)cs1 | -6.0 | 4.2 | 0.3 | -6.0 | 0.2 | 10.2
Cc1ccc(-n2c(SCC(=O)Nc3ccc(OCc4ccccc4)cc3)nnc2-c2cnccn2)cc1 | / | / | / | -0.8 | / | -0.7
COc1ccc(COc2cc(-c3cccc(OC)c3)nc3ccc(N)cc23)cc1 | -6.6 | 25.6 | 1.2 | 52.8* | -0.2 | 55.9*
CCC[C@H]1[C@@H](OC(=O)NCc2ccc(Cl)c(Cl)c2)CC[C@@]23CCCN2C(=O)CCC[C@@H]13 | / | / | / | -28.1 | / | -33.3
COC(=O)c1ccc(COn2c(=O)c(C)[n+]([O-])c3ccccc32)cc1 | 44.0* | -162.5 | 0.1 | -0.1 | -0.9 | 2.1
CC(C)C[C@H]1COc2cc(Br)ccc2S(=O)(=O)N1Cc1cn(Cc2ccco2)nn1 | / | / | / | 2.5 | / | 2.0
CCN1C(=O)c2cccc3c(NC(=O)c4ccc(S(=O)(=O)N(C)C)cc4)ccc1c23 | 7.2 | 7.3 | 0.8 | 41.5* | 0.0 | 28.9
[O-]/[N+](=C\c1ccco1)c1ccc(Cl)cc1 | 35.7* | -2.0 | 0.4 | 4.7 | 0.5 | 8.1
NC(=O)CCCn1c(C(=O)c2cc(Cl)c(N)c(Cl)c2)c2ccc(C(F)(F)F)cc2[n+]1[O-] | 4.5 | 3.7 | 0.5 | 83.6* | -0.2 | -2.4
CC(C)CN1C(=O)[C@]2(CC(=O)N(C)C2c2ccccc2)c2cc(-n3cc(-c4ccccc4)nn3)ccc21 (stereo partly drawn) | / | / | / | 2.8 | / | 5.2
Cc1cc(NC(=O)c2ccc(NS(=O)(=O)c3ccccc3)cc2)no1 | / | / | / | 9.0 | / | -1.3
Cc1c(OC(=O)CNC(=O)OC(C)(C)C)ccc2c3c(c(=O)oc12)CCC3 | 45.0* | -10.1 | 0.6 | 4.5 | 0.6 | 4.5
COC(=O)C1CN(Cc2cn(Cc3ccc(OC)cc3)nn2)CCS(=O)(=O)N1Cc1ccccc1 (stereo not drawn) | / | / | / | -0.5 | / | 1.3
Cc1ccc(Nc2c(-c3ccco3)nc3nc(C)cc(C)n23)cc1 | 10.3 | -4.1 | -1.9 | 12.7 | 0.6 | 67.8*
C[C@H]1[C@@H](N(C)CC2CCCCC2)CC[C@@]23CCCN2C(=O)CCC[C@@H]13 | / | / | / | -2.7 | / | -1.9
O=C(c1cc(COc2ccc(F)cc2Cl)on1)N1CC2C[C@@H]3CC1C[C@H](C2)C3 | 35.5* | -3.0 | -2.1 | 1.6 | 0.3 | 1.3
N#Cc1nc(COc2ccc(Cl)cc2Cl)oc1N1CCN(c2ccccc2)CC1 | 7.7 | -0.4 | -0.1 | -0.6 | -0.4 | 3.9
C=CCn1c(SCC(=O)c2c(N)n(C3CC3)c(=O)[nH]c2=O)nnc1-c1ccoc1C | 13.3 | 1.2 | -0.3 | 1.8 | -0.4 | -2.4
CCCn1c(N)c(C(=O)CSc2nc(C)nc3sc(C)c(C)c23)c(=O)[nH]c1=O | -22.7 | 2.4 | -0.7 | -0.9 | -0.5 | 40.7*
CCOC(=O)Cn1ccc(NC(=O)c2ccc(F)cc2)n1 | -3.4 | 0.9 | -6.9 | -10.1 | -0.9 | 49.6*

Compound activity (PubChem)
